Assay results reported in ChEMBL document CHEMBL1151908, “Towards calixarene-based prodrugs: Drug release and antibacterial behaviour of a water-soluble nalidixic acid/calix[4]arene ester adduct” (Bioorg Med Chem Lett, 2009).
Converted amounts (≈) assume the structure as drawn. The source made the active and inactive calls. The calls are words filed in the database; no cut-off is given here.

What was measured:
Escherichia coli [1] = assay: Antibacterial activity against Escherichia coli ATCC 25922 after 18 to 24 hrs by CA-SFM and NCCLS-based broth microdilution method; format: functional
Method in brief: (§1)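 MIC determined in liquid phase by broth microdilution in U-bottom 96-well plates. Bacteria were grown in Mueller-Hinton broth or agar, and isolate purity was checked at each test by colony morphology and Gram stain. The final inoculum was 1×10^5 CFU/mL, with a series of drug concentrations added. Plates were incubated 18–24 h at 35 °C, and growth was read by absorbance at 540 nm. MIC is expressed in µmol/L and µg/mL.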

Staphylococcus aureus [2] = assay: Antibacterial activity against Staphylococcus aureus ATCC 25923 after 18 to 24 hrs by CA-SFM and NCCLS-based broth microdilution method; format: functional; method in brief: as §1
Staphylococcus aureus [3] = assay: Antibacterial activity against Staphylococcus aureus ATCC 29213 after 18 to 24 hrs by CA-SFM and NCCLS-based broth microdilution method; format: functional; method in brief: as §1
Enterococcus faecalis [4] = assay: Antibacterial activity against Enterococcus faecalis ATCC 29212 after 18 to 24 hrs by CA-SFM and NCCLS-based broth microdilution method; format: functional; method in brief: as §1
Pseudomonas aeruginosa [5] = assay: Antibacterial activity against Pseudomonas aeruginosa ATCC 27853 after 18 to 24 hrs by CA-SFM and NCCLS-based broth microdilution method; format: functional; method in brief: as §1
Escherichia coli [6] = assay: Antibacterial activity against Escherichia coli ATCC 25922 at < 256 ug/mL after 18 to 24 hrs by CA-SFM and NCCLS-based broth microdilution method; format: functional, organism-based
Staphylococcus aureus [7] = assay: Antibacterial activity against Staphylococcus aureus ATCC 25923 at < 256 ug/mL after 18 to 24 hrs by CA-SFM and NCCLS-based broth microdilution method; format: functional, organism-based
Staphylococcus aureus [8] = assay: Antibacterial activity against Staphylococcus aureus ATCC 29213 at < 256 ug/mL after 18 to 24 hrs by CA-SFM and NCCLS-based broth microdilution method; format: functional, organism-based
Enterococcus faecalis [9] = assay: Antibacterial activity against Enterococcus faecalis ATCC 29212 at < 256 ug/mL after 18 to 24 hrs by CA-SFM and NCCLS-based broth microdilution method; format: functional, organism-based
Pseudomonas aeruginosa [10] = assay: Antibacterial activity against Pseudomonas aeruginosa ATCC 27853 at < 256 ug/mL after 18 to 24 hrs by CA-SFM and NCCLS-based broth microdilution method; format: functional, organism-based

Q: Which MIC (Escherichia coli [1]) does the source give for `CCn1cc(C(=O)OCCCOc2c3cc(CCN)cc2Cc2cc(CCN)cc(c2O)Cc2cc(CCN)cc(c2O)Cc2cc(CCN)cc(c2O)C3)c(=O)c2ccc(C)nc21` here?
A: The MIC was 25 µM (≈ 21.7 µg/mL).

Q: What about the MIC (Staphylococcus aureus [2]) of the same compound?
A: The MIC was 50 µM (≈ 43.5 µg/mL).

Q: What about the MIC (Staphylococcus aureus [3]) of the same compound?
A: Its MIC is 50 µM (≈ 43.5 µg/mL).

Q: And the MIC (Enterococcus faecalis [4])?
A: The MIC was 100 µM (≈ 86.9 µg/mL).

Q: What about the MIC (Pseudomonas aeruginosa [5]) of the same compound?
A: Its MIC is 100 µM (≈ 86.9 µg/mL).

Q: Which results are given for `CCn1cc(C(=O)O)c(=O)c2ccc(C)nc21` [NALIDIXIC ACID]?
A: MIC (Escherichia coli [1]): 100 µM (≈ 23.2 µg/mL); MIC (Staphylococcus aureus [2]): 200 µM (≈ 46.4 µg/mL); MIC (Staphylococcus aureus [3]): 200 µM (≈ 46.4 µg/mL); MIC (Enterococcus faecalis [4]): 200 µM (≈ 46.4 µg/mL); MIC (Pseudomonas aeruginosa [5]): 200 µM (≈ 46.4 µg/mL)

Q: For `NCCc1cc2c(O)c(c1)Cc1cc(CCN)cc(c1O)Cc1cc(CCN)cc(c1OCCCO)Cc1cc(CCN)cc(c1O)C2`, which MIC (Escherichia coli [1]) is on record?
A: The MIC was 110 µM (≈ 72 µg/mL).

Q: And the MIC (Staphylococcus aureus [2])?
A: Its MIC is 220 µM (≈ 144 µg/mL).

Q: What about the MIC (Staphylococcus aureus [3]) of the same compound?
A: Its MIC is 220 µM (≈ 144 µg/mL).

Q: What about the MIC (Enterococcus faecalis [4]) of the same compound?
A: Its MIC is > 220 µM.

Q: What about the MIC (Pseudomonas aeruginosa [5]) of the same compound?
A: Its MIC is 220 µM (≈ 144 µg/mL).

Q: What does the source list for `O=C([O-])C(F)(F)F.[Na+]`?
A: Activity (Escherichia coli [6]): inactive; Activity (Staphylococcus aureus [7]): inactive; Activity (Staphylococcus aureus [8]): inactive; Activity (Enterococcus faecalis [9]): inactive; Activity (Pseudomonas aeruginosa [10]): inactive
